# Measurements published in ChEMBL document CHEMBL1154369, “Betulin-derived compounds as inhibitors of alphavirus replication” (J Nat Prod, 2009).
# The source made the active and inactive calls. The calls are words filed in the database; no cut-off is given here.
# How the values were obtained:
# Semliki Forest virus [1] = experiment: Antiviral activity against SFV infected in BHK cells assessed as decrease in surviving virus fraction at 50 uM treated during time of viral adsorption for 1 hr measured after 5 hrs by luciferase reporter gene assay; type: functional, organism-based
# In short: (§1)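 Time-of-addition run with SFV-Rluc at high multiplicity (5 PFU/cell) in BHK-21 cultures, covering a single replication cycle. Compound present throughout (0-5 h), only during adsorption (0-1 h), at 1-5 h, or at 2-5 h. Surviving fraction is the remaining Renilla luciferase activity, read at 5 h per legend (4.5 h in text); means ± SD, n = 4.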
# Semliki Forest virus [2] = experiment: Antiviral activity against SFV infected in BHK cells assessed as decrease in surviving virus fraction at 200 uM treated 1 hr after viral adsorption measured after 5 hrs by luciferase reporter gene assay; type: functional, organism-based; in short: as §1
# [3] = Cytotoxicity against human HuH7 cells assessed as cell viability at 500 uM after 24 hrs; type: cell-based, Huh-7; settings: read-out: Activity
# In short: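 Huh-7 human hepatocellular carcinoma cells exposed 24 h to derivative at 500 µM in an extended cytotoxicity analysis. Viability measured as intracellular ATP content and reported as surviving fraction.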
# Semliki Forest virus [4] = experiment: Antiviral activity against SFV infected in BHK cells assessed as surviving virus fraction at 50 uM after 14 hrs by luciferase reporter gene assay; type: functional; parameters: scale not given here
# Sindbis virus = experiment: Antiviral activity against Sindbis virus infected in BHK cells assessed as inhibition of RNA synthesis after 14 hrs by [3H]uridine incorporation assay; type: functional, organism-based
# In short: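 Sindbis virus from infectious cDNA clone grown in BHK-21 cells. Viral RNA synthesis rate measured by [3H]-uridine labeling. Serial compound dilutions from 16 pM to 50 µM. IC50 from nonlinear regression to sigmoidal dose-response curves; means ± SD, n = 4.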
# Semliki Forest virus [5] = experiment: Antiviral activity against SFV infected in BHK cells assessed as decrease in surviving virus fraction at 200 uM treated during time of viral adsorption for 1 hr measured after 5 hrs by luciferase reporter gene assay; type: functional, organism-based; in short: as §1
# [6] = Cytotoxicity against human HuH7 cells assessed as cell viability at 50 uM after 24 hrs
# Semliki Forest virus [7] = experiment: Antiviral activity against SFV infected in BHK cells assessed as surviving virus fraction at 50 uM after 14 hrs by luciferase reporter gene assay in presence of 50 ug/ml guanosine; type: functional, organism-based
# Semliki Forest virus [8] = experiment: Antiviral activity against SFV infected in BHK cells assessed as decrease in surviving virus fraction at 50 uM treated 1 hr after viral adsorption measured after 5 hrs by luciferase reporter gene assay; type: functional, organism-based; in short: as §1
# Semliki Forest virus [9] = experiment: Antiviral activity against SFV infected in BHK cells after 14 hrs by luciferase reporter gene assay; type: functional, organism-based
# In short: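 SFV-Rluc reporter virus from infectious cDNA clone; BHK-21 cells infected at low multiplicity (0.001 PFU/cell) and incubated 14 h, spanning over 2 infectious cycles. Serial dilutions of each derivative tested. Luciferase read-out as surviving virus fraction. IC50 from a sigmoidal dose-response fit; means ± SD, n = 6. 3′-Amino-3′-deoxyadenosine (20 µM) served as screen positive control.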
# Semliki Forest virus [10] = experiment: Antiviral activity against SFV infected in BHK cells assessed as decrease in surviving virus fraction at 50 uM treated 2 hr after viral adsorption measured after 5 hrs by luciferase reporter gene assay; type: functional, organism-based; in short: as §1
# Semliki Forest virus [11] = experiment: Antiviral activity against SFV infected in BHK cells assessed as surviving virus fraction at 20 uM after 14 hrs by luciferase reporter gene assay; type: functional
# In short: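 BHK-21 cells were infected with the luciferase marker virus SFV-Rluc, made from an infectious cDNA clone, at a low multiplicity of 0.001 PFU/cell. Infection ran through more than 2 infectious cycles over a 14 h incubation, and the read-out was luciferase reporter activity. The surviving fraction was the percentage of viral replication remaining. The screen was automated and run in triplicate.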
SMILES,IC50 (Sindbis virus; read-out: IC50) [µM],IC50 (Sindbis virus; read-out: pIC50 (converted)) [µM],IC50 (Semliki Forest virus [9]; read-out: IC50) [µM],IC50 (Semliki Forest virus [9]; read-out: pIC50 (converted)) [µM],Activity (Semliki Forest virus [1]),Activity (Semliki Forest virus [2]),"viability at 24 h, 500 µM [3] [%]",Activity (Semliki Forest virus [4]) [%],Activity (Semliki Forest virus [5]),"viability at 24 h, 50 µM [6] [%]",Activity (Semliki Forest virus [7]),Activity (Semliki Forest virus [8]),Activity (Semliki Forest virus [10]),Activity (Semliki Forest virus [11]) [%]
C=C(C)[C@@H]1CC[C@]2(C=O)CC[C@]3(C)[C@H](CC[C@@H]4[C@@]5(C)CCC(=O)C(C)(C)[C@@H]5CC[C@]43C)[C@@H]12 [BETULONAL],–,–,38.3,38,–,–,52,8,–,90,–,–,–,–
CC(=O)OC[C@]12CC[C@]3(C(C)C)C1=C1[C@H](C[C@@H]4[C@@]5(C)CC[C@H](OC(C)=O)C(C)(C)[C@@H]5CC[C@@]4(C)[C@]1(C)CC2)n1c(=O)n(Cc2ccccc2)c(=O)n13,–,–,35.9,36.3,–,–,> 80,1,–,101,–,–,–,–
Nc1ncnc2c1ncn2[C@@H]1O[C@H](CO)[C@@H](N)[C@H]1O,–,–,18,–,–,–,–,–,–,–,–,–,–,12
C=C(C)[C@@H]1CC[C@]2(C(=O)O)CC[C@]3(C)[C@H](CC[C@@H]4[C@@]5(C)CCC(=O)C(C)(C)[C@@H]5CC[C@]43C)[C@@H]12 [BETUNOLIC ACID],–,–,13.3,13.2,–,–,> 80,13,–,89,–,–,–,–
CC(C)[C@@H]1CC[C@]2(C(=O)O)CC[C@]3(C)[C@H](CC[C@@H]4[C@@]5(C)CCC(=O)C(C)(C)[C@@H]5CC[C@]43C)[C@@H]12 [DIHYDROBETULONIC ACID],–,–,30.6,30.2,–,–,> 80,14,–,102,–,–,–,–

# Continued, in another order:
IC50 (Sindbis virus; read-out: IC50) [µM],IC50 (Sindbis virus; read-out: pIC50 (converted)) [µM],IC50 (Semliki Forest virus [9]; read-out: IC50) [µM],IC50 (Semliki Forest virus [9]; read-out: pIC50 (converted)) [µM],SMILES,Activity (Semliki Forest virus [1]),Activity (Semliki Forest virus [2]),"viability at 24 h, 500 µM [3] [%]",Activity (Semliki Forest virus [4]) [%],Activity (Semliki Forest virus [5]),"viability at 24 h, 50 µM [6] [%]",Activity (Semliki Forest virus [7]),Activity (Semliki Forest virus [8]),Activity (Semliki Forest virus [10]),Activity (Semliki Forest virus [11]) [%]
6.1,6.17,19.7,19.5,CC(=O)OC[C@]12CC[C@]3(C(C)C)C1=C1[C@H](C[C@@H]4[C@@]5(C)CC[C@H](OC(C)=O)C(C)(C)[C@@H]5CC[C@@]4(C)[C@]1(C)CC2)n1c(=O)n(-c2ccccc2)c(=O)n13,inactive,Active,> 80,13,inactive,87,Active,Active,Active,–
–,–,13.3,11.5,CC(=O)OC[C@]12CC[C@]3(C(C)C)O[C@]13[C@H]1CC[C@@H]3[C@@]4(C)CC[C@H](OC(C)=O)C(C)(C)[C@@H]4CC[C@@]3(C)[C@]1(C)CC2,–,–,> 80,16,–,92,–,–,–,–
–,–,22.9,22.9,CC(=O)OC[C@]12CC[C@]3(C(C)C)C1=C1[C@H](C[C@@H]4[C@@]5(C)CC[C@H](OC(C)=O)C(C)(C)[C@@H]5CC[C@@]4(C)[C@]1(C)CC2)n1c(=O)n(-c2cccc([N+](=O)[O-])c2)c(=O)n13,–,–,> 80,3,–,108,–,–,–,–
